Test results: ChEMBL document CHEMBL4038313, “Expanding the Antiviral Spectrum of 3-Fluoro-2-(phosphonomethoxy)propyl Acyclic Nucleoside Phosphonates: Diamyl Aspartate Amidate Prodrugs” (J Med Chem, 2017)

How the values were obtained:
[1] = tested on: Human immunodeficiency virus 1; assay: Antiviral activity against HIV-1 infected in human MT4 cells measured on day 5 post-infection by trypan blue dye staining-based method; type: functional, cell-based; details: Human immunodeficiency virus 1, MT4, 120 h
[2] = tested on: Human immunodeficiency virus 2; assay: Antiviral activity against HIV-2 infected in human MT4 cells measured on day 5 post-infection by trypan blue dye staining-based method; type: functional, cell-based; details: Human immunodeficiency virus 2, MT4, 120 h
[3] = Cytotoxicity against human MT4 cells assessed as reduction in cell viability after 6 days by XTT tetrazolium dye-based assay
Procedure, shortened: (§1)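 MT-4 cells, 1 × 10^4 per well, given compound dilutions and wild-type NL4-3 or K65R NL4-3. Virus titred to give 85–95% cell killing at day 6. Incubated 6 days at 37 °C, 5% CO2. Viability read by XTT at 450/650 nm. EC50 from CPE reduction and toxicity from uninfected drug wells, by four-parameter fit. Fold change is K65R EC50 over wild-type EC50.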

[4] = tested on: Human immunodeficiency virus 1; assay: Antiviral activity against tenofovir-resistant CXCR4-tropic HIV-1 NL4-3 harboring reverse transcriptase K65R mutant infected in human MT4 cells assessed as inhibition of viral replication inhibition of virus-induced cytopathic effect after 6 days by XTT dye based assay; type: functional, cell-based; details: Human immunodeficiency virus 1, NL4-3, MT4, 144 h; procedure, shortened: as §1
[5] = tested on: Human immunodeficiency virus 1; assay: Antiviral activity against CXCR4-tropic HIV-1 NL4-3 infected in human MT4 cells assessed as inhibition of virus-induced cytopathic effect after 6 days by XTT dye based assay; type: functional, cell-based; details: Human immunodeficiency virus 1, NL4-3, MT4, 144 h; procedure, shortened: as §1
[6] = tested on: Human immunodeficiency virus 1; assay: Selectivity ratio of EC50 for tenofovir-resistant CXCR4-tropic HIV-1 NL4-3 harboring reverse transcriptase K65R mutant infected in human MT4 cells to EC50 for CXCR4-tropic HIV-1 NL4-3 infected in human MT4 cells; type: functional; procedure, shortened: as §1
[7] = Cytotoxicity against human PHA-stimulated PBMC assessed as cell viability by tetrazolium dye assay; type: cell-based
[8] = Selectivity index, ratio of CC50 for human PHA-stimulated PBMCs to IC50 for CCR5 tropic HIV1 BaL infected in human PHA-stimulated PBMC
[9] = Selectivity index, ratio of CC50 for HepG2.2.15 cells to EC50 for HBV ayw1 infected in human HepG2(2.2.15) cells assessed as reduction in viral replication by measuring extracellular viral DNA copy
Procedure, shortened: (§2)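 HepG2.2.15 cells (two copies of HBV ayw1 genome), 1.5 × 10^4/well in DMEM with 2% FBS and 380 μg/mL G418. After 16–24 h, compound added in triplicate, medium with compound renewed at day 3. Supernatant collected at day 6, Pronase-treated, and extracellular HBV DNA measured by TaqMan qPCR (precore/core) against an HBV DNA standard curve. EC50/EC90 derived; CC50 by MTS uptake.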

[10] = Selectivity index, ratio of CC50 for human TZM-bl cells to EC50 for CXCR4-tropic HIV-1 NL4-3 infected in human TZM-bl cells; type: toxicity, cell-based; details: read-out: Ratio CC50/EC50
[11] = tested on: Human immunodeficiency virus 1; assay: Antiviral activity against CXCR4-tropic HIV-1 NL4-3 infected in human TZM-bl cells assessed as inhibition of virus-induced cytopathic effect preincubated with cells for 30 mins followed by viral infection measured after 48 hrs in presence of p-24 HIV-1 Ag by luciferase reporter gene assay; type: functional, cell-based; details: Human immunodeficiency virus 1, NL4-3, TZM-bl
Procedure, shortened: (§3)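 TZM-bl cells, 1 × 10^4 per well in DMEM with 10% FBS and 10 mM […], incubated 30 min at 37 °C with compound. Then HIV-1 NL4.3 (X4) or BaL (R5) added at 100 pg p24 Ag per well. After 48 h, cells lysed with luciferase substrate. Tat-induced luminescence read after 10 min dark incubation as a measure of replication.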

Hepatitis B virus [12] = assay: Antiviral activity against HBV ayw1 infected in human HepG2(2.2.15) cells assessed as reduction in viral replication by measuring extracellular viral DNA copy number after 6 days by real-time qPCR method; type: functional, cell-based; details: ayw1, HepG2 2.2.15, 144 h; procedure, shortened: as §2
Human alphaherpesvirus 3 [13] = assay: Antiviral activity against thymidine kinase expressing Varicella-Zoster virus Oka strain assessed as inhibition of plaque formation; type: functional; details: Human alphaherpesvirus 3, strain Oka vaccine
Procedure, shortened: (§4)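 HEL fibroblast monolayers inoculated with 100 CCID50 HCMV (AD-169, Davis) or 20 PFU VZV (TK+ Oka, TK− 07-1). Adsorbed 1–2 h, inoculum removed, then incubated with compound dilutions. HCMV cytopathicity or VZV plaques scored once untreated infected controls reached completion. EC50 is 50% reduction. SI is CC50/EC50, and the potency ratio is the ratio of EC50s.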

[14] = Selectivity index, ratio of CC50 for human PHA-stimulated PBMC to IC50 for CXCR4-tropic HIV-1 NL4-3 infected in human PHA-stimulated PBMC
[15] = Cytotoxic activity against HEL cells assessed as alteration of cell morphology after 3 days by microscopic method; type: cell-based; details: human
Procedure, shortened: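 HEL cells with compound; MCC is the lowest concentration giving microscopically detectable alteration of cell morphology.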

[16] = tested on: Human immunodeficiency virus 1; assay: (§5) Antiviral activity against CXCR4-tropic HIV-1 NL4-3 infected in human PHA-stimulated PBMC assessed as inhibition of viral replication by measuring reduction in p24 antigen production preincubated with cells for 30 mins followed by viral infection measured on day 10 post infection in presence of IL-2 by ELISA; type: functional; details: Human immunodeficiency virus 1, NL4-3
Procedure, shortened: (§6)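 PBMCs stimulated with 2 μg/mL PHA for 3 days at 37 °C, then 5 × 10^5 cells/ml preincubated 30 min at 37 °C with serial compound dilutions plus 2 ng/mL IL-2. Infected with 1500 pg/well HIV-1 BaL or 500 pg/well other isolates. IL-2 re-added on days 3 and 6. Supernatant p24 Ag measured by ELISA at day 10. EC50 is 50% inhibition of replication.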

Human betaherpesvirus 5 [17] = assay: Antiviral activity against HCMV Davis strain infected in HEL cells assessed as inhibition of virus-induced cytopathic effect; type: functional, cell-based; details: Human betaherpesvirus 5, Davis; procedure, shortened: as §4
[18] = tested on: Human immunodeficiency virus 1; assay: Antiviral activity against CCR5 tropic HIV1 BaL infected in human TZM-bl cells assessed as inhibition of virus-induced cytopathic effect preincubated with cells for 30 mins followed by viral infection measured after 48 hrs in presence of p-24 HIV-1 Ag by luciferase reporter gene assay; type: functional, cell-based; details: Human immunodeficiency virus 1, BaL; procedure, shortened: as §3
[19] = Cytotoxicity against human TZM-bl cells assessed as cell viability by tetrazolium dye assay; type: cell-based
[20] = Cytotoxicity against human HepG2.2.15 cells assessed as cell viability by tetrazolium dye uptake assay; type: cell-based, HepG2 2.2.15
Procedure, shortened: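 HepG2.2.15 cells (two integrated copies of HBV ayw1 genome) were seeded at 1.5 × 10^4 cells/well in DMEM with 2% FBS, 380 μg/mL G418, glutamine, antibiotics and nonessential amino acids. After 16−24 h, medium with various compound concentrations was added in triplicate and renewed on day 3. After 6 days of treatment, viability was read by MTS uptake and CC50 was calculated.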

Human alphaherpesvirus 3 [21] = assay: Antiviral activity against thymidine kinase deficient Varicella-Zoster virus 07-1 infected in HEL cells assessed as inhibition of plaque formation; type: functional, cell-based; details: Human alphaherpesvirus 3, 07-1, HEL; procedure, shortened: as §4
[22] = tested on: Human immunodeficiency virus 1; assay: as §5, with “CCR5 tropic HIV1 BaL” for “CXCR4-tropic HIV-1 NL4-3”; type: functional; details: Human immunodeficiency virus 1, BaL; procedure, shortened: as §6
Human betaherpesvirus 5 [23] = assay: Antiviral activity against Human cytomegalovirus AD169 infected in HEL cells assessed as inhibition of virus-induced cytopathic effect; type: functional, cell-based; details: Human betaherpesvirus 5, AD169, HEL; procedure, shortened: as §4
[24] = Selectivity index, ratio of CC50 for human TZM-bl cells to EC50 for CCR5 tropic HIV1 BaL infected in human TZM-bl cells; type: toxicity, cell-based; details: read-out: Ratio CC50/EC50
Hepatitis B virus [25] = assay: Antiviral activity against HBV infected in human HepG2(2.2.15) cells assessed as decrease in extracellular HBV DNA levels after 12 days by dot blot analysis; type: functional, cell-based; details: HepG2 2.2.15, 288 h
[26] = Cytotoxic activity against HEL cells assessed as reduction in cell proliferation after 3 days by coulter counting method; type: cell-based; details: human
Procedure, shortened: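 HEL cells seeded at 5 × 10^3/well, grown 24 h, then given compound for 3 days at 37 °C. Cell number counted by Coulter counter. CC50 is 50% reduction of proliferation relative to untreated controls, read from graphic plots.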

[27] = Selectivity index, ratio of CC50 for human HEL cells to EC50 for HCMV Davis strain; procedure, shortened: as §4
[28] = Selectivity index, ratio of CC50 for human HEL cells to EC50 for HCMV AD-169 strain; procedure, shortened: as §4
Hepatitis B virus [29] = assay: Antiviral activity against HBV ayw1 infected in human HepG2(2.2.15) cells assessed as reduction in viral replication by measuring intracellular viral DNA copy number after 6 days byr by real-time qPCR assay; type: functional, cell-based; details: ayw1, HepG2 2.2.15, 144 h
Procedure, shortened: (§7)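 Run as the HepG2.2.15 6-day assay (triplicate compound, medium with compound renewed at day 3). At the end, total intracellular DNA was isolated from the cells and HBV DNA copy number measured by TaqMan qPCR. EC50/EC90 derived; SI is CC50/EC50.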

[30] = Selectivity index, ratio of CC50 for HepG2.2.15 cells to EC50 for HBV ayw1 infected in human HepG2(2.2.15) cells assessed as reduction in viral replication by measuring intracellular viral DNA copy; procedure, shortened: as §7

SMILES | EC50 [1] | EC50 [2] | CC50 [7] | Ratio CC50/IC50 [8] | Ratio CC50/EC50 [9] | selectivity ratio [10] | EC50 [11] | EC50 (Hepatitis B virus [12]) | EC90 (Hepatitis B virus [12]) | EC50 (Human alphaherpesvirus 3 [13]) | Ratio CC50/IC50 [14] | MCC at 72 h [15] | IC50 [16] | EC50 (Human betaherpesvirus 5 [17]) | EC50 [18] | CC50 [19] | CC50 [20] | EC50 (Human alphaherpesvirus 3 [21]) | IC50 [22] | EC50 (Human betaherpesvirus 5 [23]) | also measured
Nc1nc(N)c2ncn(C[C@H](CF)OCP(=O)(O)O)c2n1 | 4.3 µM | 4.6 µM |  |  |  |  |  |  |  |  |  |  |  |  |  |  |  |  |  |  | 
Cc1cn([C@H]2C[C@H](N=[N+]=[N-])[C@@H](CO)O2)c(=O)[nH]c1=O [ZIDOVUDINE] |  |  |  |  |  |  |  |  |  |  |  |  |  |  |  |  |  |  |  |  | CC50 at 144 h [3]: > 0.5 µM; EC50 [4]: 0.005 µM; EC50 [5]: 0.004 µM; Ratio EC50 [6]: 1.3
Nc1ncnc2c1ncn2C[C@@H](CF)OCP(=O)(O)O | 8 µM | 8 µM | > 100 µM | 27 | >61 | > 17 | 5.95 µM | > 1.65 µM | > 100 µM | 98 µM | 84 | > 328 µM | 1.19 µM | > 328 µM | 6.47 µM | > 100 µM | > 100 µM | 131 µM | 3.73 µM | > 328 µM | selectivity ratio [24]: > 15; EC50 (Hepatitis B virus [25]): 1.2 µM
CCCCCOC(=O)C[C@H](NP(=O)(CO[C@H](CF)Cn1cnc2c(=O)[nH]c(N)nc21)Oc1ccccc1)C(=O)OCCCCC (some centres not stated) |  |  | 11.2 µM | 86 | >769 | > 625 | 0.16 µM | 0.13 µM | 2.86 µM | 0.59 µM | 374 | 153 µM | 0.03 µM | 3.05 µM | 0.22 µM | > 100 µM | > 100 µM | 0.079 µM | 0.13 µM | 5.94 µM | CC50 at 72 h [26]: 27.8 µM; Ratio CC50/EC50 [27]: <10; Ratio CC50/EC50 [28]: <10; selectivity ratio [24]: > 455
Nc1ccn([C@@H]2CS[C@H](CO)O2)c(=O)n1 [LAMIVUDINE] |  |  |  |  | >105 |  |  | 0.02 µM | > 2 µM |  |  |  |  |  |  |  | > 2 µM |  |  |  | EC50 (Hepatitis B virus [29]): 0.00887 µM; EC90 (Hepatitis B virus [29]): > 2 µM; Ratio CC50/EC50 [30]: >225
